Laboratory results published in ChEMBL document CHEMBL1154152, “Synthesis of some novel bioactive 4-oxy/thio substituted-1H-pyrazol-5(4H)-ones via efficient cross-Claisen condensation” (2009).
In brackets after ≈: the same amount, converted by molar mass.

Experiments:
Type in all cases: functional
[1] = system: Trichophyton mentagrophytes; assay: Antifungal activity against Trichophyton mentagrophytes after 3 to 4 days by serial plate dilution method
Talaromyces marneffei [2] = assay: Antifungal activity against Penicillium marneffei after 3 to 4 days by serial plate dilution method
Procedure, shortened: (§1)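 Sabouraud's agar made from peptone, D-glucose and agar, pH 5.7, and lawned with a fungal spore suspension in normal saline. Wells cut with an agar punch received 10–50 mg/ml test compound in DMSO; DMSO-only control plates. Triplicate plates kept at 37 °C for 3–4 days.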

Staphylococcus aureus = assay: Antibacterial activity against Staphylococcus aureus ATCC 25923 after 24 hrs by disk diffusion method; conditions: for MIC: Staphylococcus aureus, ATCC 25923, 24 h
Procedure, shortened: (§2)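 Discs with each concentration, in triplicate, on nutrient agar seeded with fresh bacteria. Incubated 37 °C for 24 h, with solvent and growth controls. Zones of inhibition and MIC recorded.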

Escherichia coli = assay: Antibacterial activity against Escherichia coli ATTC 25922 after 24 hrs by disk diffusion method; conditions: for MIC: Escherichia coli, ATTC 25922, 24 h; procedure, shortened: as §2
Pseudomonas aeruginosa = assay: Antibacterial activity against Pseudomonas aeruginosa ATTC 27853 after 24 hrs by disk diffusion method; conditions: for MIC: Pseudomonas aeruginosa, ATTC 27853, 24 h; procedure, shortened: as §2
Klebsiella sp. = assay: Antibacterial activity against Klebsiella sp. after 24 hrs by disk diffusion method; conditions: for MIC: Klebsiella sp., 24 h; procedure, shortened: as §2
[3] = system: Trichophyton mentagrophytes; assay: Antifungal activity against Trichophyton mentagrophytes at 10 to 50 ug/ml after 3 to 4 days by serial plate dilution method
Talaromyces marneffei [4] = assay: Antifungal activity against Penicillium marneffei at 10 to 50 ug/ml after 3 to 4 days by serial plate dilution method
Aspergillus flavus [5] = assay: Antifungal activity against Aspergillus flavus at 10 to 50 ug/ml after 3 to 4 days by serial plate dilution method
Aspergillus flavus [6] = assay: Antifungal activity against Aspergillus flavus after 3 to 4 days by serial plate dilution method; procedure, shortened: as §1
Aspergillus fumigatus [7] = assay: Antifungal activity against Aspergillus fumigatus at 10 to 50 ug/ml after 3 to 4 days by serial plate dilution method
Aspergillus fumigatus [8] = assay: Antifungal activity against Aspergillus fumigatus after 3 to 4 days by serial plate dilution method

Row | SMILES | MIC [1] | MIC (Talaromyces marneffei [2]) | inhibition zone (IZ) (Staphylococcus aureus) | MIC (Staphylococcus aureus) | inhibition zone (IZ) (Escherichia coli) | MIC (Escherichia coli) | inhibition zone (IZ) (Pseudomonas aeruginosa) | MIC (Pseudomonas aeruginosa) | inhibition zone (IZ) (Klebsiella sp.) | MIC (Klebsiella sp.) | inhibition zone (IZ) [3] | inhibition zone (IZ) (Talaromyces marneffei [4]) | inhibition zone (IZ) (Aspergillus flavus [5]) | MIC (Aspergillus flavus [6]) | inhibition zone (IZ) (Aspergillus fumigatus [7]) | MIC (Aspergillus fumigatus [8])
1 | CC(C)(C)C1=NNC(=O)C1Oc1ccccc1 (configuration not stated) | 6.25 µg/mL (≈ 26.9 µM) | 6.25 µg/mL (≈ 26.9 µM) | 16 mm | 6.25 µg/mL (≈ 26.9 µM) | 18 mm | 6.25 µg/mL (≈ 26.9 µM) | 20 mm | 6.25 µg/mL (≈ 26.9 µM) | 18 mm | 6.25 µg/mL (≈ 26.9 µM) | 19 mm | 21 mm | 16 mm | 6.25 µg/mL (≈ 26.9 µM) | 18 mm | 6.25 µg/mL (≈ 26.9 µM)
2 | CC(C)CC1=NN(C)C(=O)C1Oc1ccccc1 (configuration not stated) | 6.25 µg/mL (≈ 25.4 µM) | 6.25 µg/mL (≈ 25.4 µM) | 19 mm | 6.25 µg/mL (≈ 25.4 µM) | 12 mm | 25 µg/mL (≈ 101 µM) | 19 mm | 6.25 µg/mL (≈ 25.4 µM) | 17 mm | 6.25 µg/mL (≈ 25.4 µM) | 18 mm | 19 mm | 18 mm | 6.25 µg/mL (≈ 25.4 µM) | 16 mm | 6.25 µg/mL (≈ 25.4 µM)
3 | Cc1cc(C2CCCCC2)n(O)c(=O)c1.NCCO [CICLOPIROX OLAMINE] | 3.12 µg/mL | 6.25 µg/mL | – | – | – | – | – | – | – | – | 27 mm | 23 mm | 27 mm | 3.12 µg/mL | 26 mm | 6.25 µg/mL
4 | COCC1=NNC(=O)C1SCc1ccccc1 (configuration not stated) | 50 µg/mL (≈ 200 µM) | 50 µg/mL (≈ 200 µM) | 17 mm | 6.25 µg/mL (≈ 25 µM) | <10 mm | 50 µg/mL (≈ 200 µM) | <10 mm | 50 µg/mL (≈ 200 µM) | <10 mm | 50 µg/mL (≈ 200 µM) | <10 mm | <10 mm | <10 mm | 50 µg/mL (≈ 200 µM) | <10 mm | 50 µg/mL (≈ 200 µM)
5 | CCC1=NNC(=O)C1Oc1ccccc1 (configuration not stated) | 6.25 µg/mL (≈ 30.6 µM) | 6.25 µg/mL (≈ 30.6 µM) | 19 mm | 6.25 µg/mL (≈ 30.6 µM) | 18 mm | 6.25 µg/mL (≈ 30.6 µM) | 20 mm | 6.25 µg/mL (≈ 30.6 µM) | 16 mm | 6.25 µg/mL (≈ 30.6 µM) | 16 mm | 18 mm | 21 mm | 6.25 µg/mL (≈ 30.6 µM) | 17 mm | 6.25 µg/mL (≈ 30.6 µM)
6 | O=C1NN=C(c2ccc(Cl)cc2)C1Oc1ccccc1 (configuration not stated) | 50 µg/mL (≈ 174 µM) | 50 µg/mL (≈ 174 µM) | 21 mm | 6.25 µg/mL (≈ 21.8 µM) | 12 mm | 25 µg/mL (≈ 87.2 µM) | <10 mm | 50 µg/mL (≈ 174 µM) | <10 mm | 50 µg/mL (≈ 174 µM) | <10 mm | <10 mm | <10 mm | 50 µg/mL (≈ 174 µM) | <10 mm | 50 µg/mL (≈ 174 µM)
7 | COCC1=NNC(=O)C1Oc1ccccc1 (configuration not stated) | 6.25 µg/mL (≈ 28.4 µM) | 6.25 µg/mL (≈ 28.4 µM) | 17 mm | 6.25 µg/mL (≈ 28.4 µM) | 12 mm | 25 µg/mL (≈ 114 µM) | 17 mm | 6.25 µg/mL (≈ 28.4 µM) | 20 mm | 6.25 µg/mL (≈ 28.4 µM) | 17 mm | 17 mm | 18 mm | 6.25 µg/mL (≈ 28.4 µM) | 20 mm | 6.25 µg/mL (≈ 28.4 µM)
8 | CC(C)CC1=NN(c2ccc(F)cc2)C(=O)C1Sc1ccccc1 (configuration not stated) | 6.25 µg/mL (≈ 18.3 µM) | 6.25 µg/mL (≈ 18.3 µM) | 19 mm | 6.25 µg/mL (≈ 18.3 µM) | 13 mm | 25 µg/mL (≈ 73 µM) | 20 mm | 6.25 µg/mL (≈ 18.3 µM) | 19 mm | 6.25 µg/mL (≈ 18.3 µM) | 18 mm | 19 mm | 20 mm | 6.25 µg/mL (≈ 18.3 µM) | 19 mm | 6.25 µg/mL (≈ 18.3 µM)
9 | CC(C)CC1=NNC(=O)C1Sc1ccccc1 (configuration not stated) | 6.25 µg/mL (≈ 25.2 µM) | 6.25 µg/mL (≈ 25.2 µM) | 19 mm | 6.25 µg/mL (≈ 25.2 µM) | 21 mm | 6.25 µg/mL (≈ 25.2 µM) | 18 mm | 6.25 µg/mL (≈ 25.2 µM) | 21 mm | 6.25 µg/mL (≈ 25.2 µM) | 21 mm | 18 mm | 18 mm | 6.25 µg/mL (≈ 25.2 µM) | 18 mm | 6.25 µg/mL (≈ 25.2 µM)
10 | COc1ccc(OC2C(=O)NN=C2C)cc1 (configuration not stated) | 50 µg/mL (≈ 227 µM) | 50 µg/mL (≈ 227 µM) | 19 mm | 6.25 µg/mL (≈ 28.4 µM) | 11 mm | 25 µg/mL (≈ 114 µM) | <10 mm | 50 µg/mL (≈ 227 µM) | <10 mm | 50 µg/mL (≈ 227 µM) | <10 mm | <10 mm | <10 mm | 50 µg/mL (≈ 227 µM) | <10 mm | 50 µg/mL (≈ 227 µM)
11 | CC(C)C1=NNC(=O)C1Sc1ccccc1 (configuration not stated) | 6.25 µg/mL (≈ 26.7 µM) | 6.25 µg/mL (≈ 26.7 µM) | 20 mm | 6.25 µg/mL (≈ 26.7 µM) | 18 mm | 6.25 µg/mL (≈ 26.7 µM) | 17 mm | 6.25 µg/mL (≈ 26.7 µM) | 16 mm | 6.25 µg/mL (≈ 26.7 µM) | 16 mm | 19 mm | 18 mm | 6.25 µg/mL (≈ 26.7 µM) | 20 mm | 6.25 µg/mL (≈ 26.7 µM)
12 | O=C(O)c1cn(C2CC2)c2cc(N3CCNCC3)c(F)cc2c1=O [CIPROFLOXACIN] | – | – | 23 mm | 6.25 µg/mL (≈ 18.9 µM) | 32 mm | 6.25 µg/mL (≈ 18.9 µM) | 28 mm | 6.25 µg/mL (≈ 18.9 µM) | 24 mm | 6.25 µg/mL (≈ 18.9 µM) | – | – | – | – | – | –
13 | CC1=NNC(=O)C1OCc1cccc(Br)c1 (configuration not stated) | 6.25 µg/mL (≈ 22.1 µM) | 6.25 µg/mL (≈ 22.1 µM) | 21 mm | 6.25 µg/mL (≈ 22.1 µM) | 11 mm | 25 µg/mL (≈ 88.3 µM) | 18 mm | 6.25 µg/mL (≈ 22.1 µM) | 19 mm | 6.25 µg/mL (≈ 22.1 µM) | 20 mm | 18 mm | 19 mm | 6.25 µg/mL (≈ 22.1 µM) | 18 mm | 6.25 µg/mL (≈ 22.1 µM)
14 | CCC1=NN(c2ccc(F)cc2)C(=O)C1Oc1ccccc1 (configuration not stated) | 6.25 µg/mL (≈ 21 µM) | 6.25 µg/mL (≈ 21 µM) | 16 mm | 6.25 µg/mL (≈ 21 µM) | 14 mm | 25 µg/mL (≈ 83.8 µM) | 18 mm | 6.25 µg/mL (≈ 21 µM) | 20 mm | 6.25 µg/mL (≈ 21 µM) | 21 mm | 17 mm | 19 mm | 6.25 µg/mL (≈ 21 µM) | 21 mm | 6.25 µg/mL (≈ 21 µM)
15 | CC(C)CC1=NNC(=O)C1Sc1ccc(Cl)cc1 (configuration not stated) | 6.25 µg/mL (≈ 22.1 µM) | 6.25 µg/mL (≈ 22.1 µM) | 18 mm | 6.25 µg/mL (≈ 22.1 µM) | 11 mm | 25 µg/mL (≈ 88.4 µM) | 17 mm | 6.25 µg/mL (≈ 22.1 µM) | 16 mm | 6.25 µg/mL (≈ 22.1 µM) | 19 mm | 20 mm | 18 mm | 6.25 µg/mL (≈ 22.1 µM) | 17 mm | 6.25 µg/mL (≈ 22.1 µM)
16 | CC1=NNC(=O)C1Sc1ccccc1 (configuration not stated) | 6.25 µg/mL (≈ 30.3 µM) | 6.25 µg/mL (≈ 30.3 µM) | 18 mm | 6.25 µg/mL (≈ 30.3 µM) | 13 mm | 25 µg/mL (≈ 121 µM) | 19 mm | 6.25 µg/mL (≈ 30.3 µM) | 16 mm | 6.25 µg/mL (≈ 30.3 µM) | 18 mm | 21 mm | 16 mm | 6.25 µg/mL (≈ 30.3 µM) | 17 mm | 6.25 µg/mL (≈ 30.3 µM)
17 | O=C1NN=C(COc2ccccc2)C1Oc1ccccc1 (configuration not stated) | 6.25 µg/mL (≈ 22.1 µM) | 6.25 µg/mL (≈ 22.1 µM) | 18 mm | 6.25 µg/mL (≈ 22.1 µM) | 17 mm | 6.25 µg/mL (≈ 22.1 µM) | 16 mm | 6.25 µg/mL (≈ 22.1 µM) | 19 mm | 6.25 µg/mL (≈ 22.1 µM) | 19 mm | 18 mm | 20 mm | 6.25 µg/mL (≈ 22.1 µM) | 21 mm | 6.25 µg/mL (≈ 22.1 µM)
18 | CCC1=NNC(=O)C1SCc1ccccc1 (configuration not stated) | 6.25 µg/mL (≈ 26.7 µM) | 6.25 µg/mL (≈ 26.7 µM) | 16 mm | 6.25 µg/mL (≈ 26.7 µM) | 17 mm | 6.25 µg/mL (≈ 26.7 µM) | 20 mm | 6.25 µg/mL (≈ 26.7 µM) | 17 mm | 6.25 µg/mL (≈ 26.7 µM) | 17 mm | 19 mm | 17 mm | 6.25 µg/mL (≈ 26.7 µM) | 17 mm | 6.25 µg/mL (≈ 26.7 µM)
